MIC, IC50 and inhibition data for 15 compounds are collected here from ChEMBL document CHEMBL1909494, “Synthesis and structure-activity relationship studies of 4-arylthiosemicarbazides as topoisomerase IV inhibitors with Gram-positive antibacterial activity. Search for molecular basis of antibacterial activity of thiosemicarbazides” (Eur J Med Chem, 2011).

Converted amounts (≈) assume the structure as drawn. The source made the active and inactive calls. No cut-off for these calls is given here.

One assay has as its system Bacillus subtilis. Briefly: Antibacterial activity against Bacillus subtilis ATCC 6633 by agar dilution method. Type of assay: functional. A general note: In agar dilution the substance is mixed into plates at graded concentrations.
The next assay deals with Bacillus cereus. Briefly: Antibacterial activity against Bacillus cereus ATCC 11778 by agar dilution method. The format is functional.
Assay [1] has as its system Micrococcus luteus. Briefly: Antibacterial activity against Micrococcus luteus ATCC 10240 by agar dilution method. Type of assay: functional.
For assay [2], the system named is Micrococcus luteus. Briefly: Antibacterial activity against Micrococcus luteus ATCC 9341 by agar dilution method. The format is functional.
The test system of assay [3] is Staphylococcus aureus. Briefly: Antibacterial activity against Staphylococcus aureus ATCC 6538 by agar dilution method. The format is functional.
In assay [4] the test system is Staphylococcus aureus. Briefly: Antibacterial activity against Staphylococcus aureus ATCC 25923 by agar dilution method. Type of assay: functional.
Assay [5] relates to Staphylococcus epidermidis. Briefly: Antibacterial activity against Staphylococcus epidermidis ATCC 12228 by agar dilution method. The format is functional.
Assay [6] relates to Staphylococcus aureus. Briefly: Antibacterial activity against Staphylococcus aureus NCTC 4163 by agar dilution method. The format is functional.
In assay [7] the test system is Staphylococcus aureus. Briefly: Antibacterial activity against Staphylococcus aureus ATCC 29213 by agar dilution method. The format is functional.
Assay [8] is described as follows: (§1) Inhibition of Staphylococcus aureus topoisomerase 4 assessed as inhibition of decatenation of kDNA after 1 hr by agarose gel electrophoresis. In short, it runs like this:
(§2)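 kDNA was incubated with 1 unit of topoisomerase IV in decatenation assay buffer with varying compound concentrations at 37 °C for 1 h. Reactions were stopped with 2x STOP buffer plus chloroform/iso-amyl alcohol and run on a 1% agarose gel in TAE for 1.5 h at 80 V, then stained with ethidium bromide. IC50 was the concentration preventing 50% conversion of kDNA to decatenated minicircles, derived from gel densitometry.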

In assay [9] the test system is Staphylococcus aureus. The assay is described as §1. The essentials:
as §2

Assay [10] addresses DNA gyrase (Staphylococcus aureus) (UniProt P0A0K8+P20831). Briefly: Inhibition of Staphylococcus aureus gyrase using […] DNA as substrate after 1 hr by agarose gel electrophoresis. The format is protein-complex assay. The settings on record: in the assay text read “relaxed” for “supercoiled”. The essentials:
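The enzyme was incubated in the manufacturer's supercoiling assay buffer with varying compound concentrations at 37 °C for 1 h. Samples were run on a 1% agarose gel in TAE for 3 h at 50 V, stained with ethidium bromide and viewed under UV.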

In general, MIC refers to the least concentration at which growth counts as inhibited. One may read the IC50 as the midpoint of a concentration-inhibition curve.

Sequence of DNA gyrase (Staphylococcus aureus) (P0A0K8 2-644 limits assumed): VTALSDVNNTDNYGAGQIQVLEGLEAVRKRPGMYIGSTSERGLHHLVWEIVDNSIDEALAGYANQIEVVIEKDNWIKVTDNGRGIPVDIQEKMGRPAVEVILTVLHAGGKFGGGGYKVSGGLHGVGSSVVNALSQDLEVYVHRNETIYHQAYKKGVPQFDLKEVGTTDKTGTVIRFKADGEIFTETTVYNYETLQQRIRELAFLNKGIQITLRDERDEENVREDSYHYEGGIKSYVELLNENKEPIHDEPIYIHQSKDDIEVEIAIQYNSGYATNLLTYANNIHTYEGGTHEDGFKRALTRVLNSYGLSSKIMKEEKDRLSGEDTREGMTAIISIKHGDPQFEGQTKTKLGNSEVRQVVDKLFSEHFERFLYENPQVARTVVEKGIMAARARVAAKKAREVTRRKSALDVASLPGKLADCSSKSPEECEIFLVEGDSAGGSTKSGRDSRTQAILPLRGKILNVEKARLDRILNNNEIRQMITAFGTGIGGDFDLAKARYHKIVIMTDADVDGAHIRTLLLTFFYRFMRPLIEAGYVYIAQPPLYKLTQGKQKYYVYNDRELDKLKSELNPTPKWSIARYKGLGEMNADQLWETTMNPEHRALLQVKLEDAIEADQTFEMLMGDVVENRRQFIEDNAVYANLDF
Sequence of DNA gyrase (Staphylococcus aureus) (P20831 whole entry partner): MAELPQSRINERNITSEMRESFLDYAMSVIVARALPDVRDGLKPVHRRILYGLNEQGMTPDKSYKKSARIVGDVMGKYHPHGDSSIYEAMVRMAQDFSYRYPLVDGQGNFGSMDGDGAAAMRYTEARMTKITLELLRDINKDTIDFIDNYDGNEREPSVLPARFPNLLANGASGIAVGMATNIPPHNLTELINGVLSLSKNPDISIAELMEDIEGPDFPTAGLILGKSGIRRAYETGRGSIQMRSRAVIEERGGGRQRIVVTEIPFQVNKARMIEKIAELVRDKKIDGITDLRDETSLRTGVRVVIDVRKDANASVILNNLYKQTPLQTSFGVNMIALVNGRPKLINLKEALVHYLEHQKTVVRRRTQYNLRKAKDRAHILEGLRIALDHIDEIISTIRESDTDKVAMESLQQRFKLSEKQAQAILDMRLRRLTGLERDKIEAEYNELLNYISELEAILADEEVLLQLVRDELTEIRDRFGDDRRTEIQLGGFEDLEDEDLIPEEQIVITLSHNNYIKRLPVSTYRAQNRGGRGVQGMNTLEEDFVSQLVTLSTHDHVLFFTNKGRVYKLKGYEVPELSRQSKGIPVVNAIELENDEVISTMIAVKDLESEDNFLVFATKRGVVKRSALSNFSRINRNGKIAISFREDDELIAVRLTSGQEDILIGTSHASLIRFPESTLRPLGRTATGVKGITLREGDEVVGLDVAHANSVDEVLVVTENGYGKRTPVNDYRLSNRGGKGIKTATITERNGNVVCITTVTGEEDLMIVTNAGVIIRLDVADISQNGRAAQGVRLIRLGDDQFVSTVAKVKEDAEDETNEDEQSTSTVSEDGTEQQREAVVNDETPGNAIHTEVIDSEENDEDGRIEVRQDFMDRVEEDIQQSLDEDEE

For the compound `O=C(NNC(=S)Nc1ccccc1F)c1cc2ccccc2[nH]1`, the minimal inhibitory concentration (MIC) in the assay on Bacillus subtilis was 100 µg/mL (≈ 305 µM); in the assay on Bacillus cereus it was 200 µg/mL (≈ 609 µM); against Micrococcus luteus [1], 100 µg/mL (≈ 305 µM); against Micrococcus luteus [2] it was 100 µg/mL (≈ 305 µM); in the assay on Staphylococcus aureus [3] it was 200 µg/mL (≈ 609 µM); with Staphylococcus aureus [4], 100 µg/mL (≈ 305 µM). Further, the MIC (in assay [5]; against Staphylococcus aureus [6]; with Staphylococcus aureus [7]) was 200 µg/mL (≈ 609 µM) each time.

As for `Cc1nnsc1C(=O)NNC(=S)Nc1ccc(Cl)cc1`, the MIC in the assay with Bacillus subtilis was found to be 50 µg/mL (≈ 153 µM); against Bacillus cereus, 50 µg/mL (≈ 153 µM); in the assay on Micrococcus luteus [1], 50 µg/mL (≈ 153 µM); with Micrococcus luteus [2], 100 µg/mL (≈ 305 µM); in the assay on Staphylococcus aureus [3] it was 100 µg/mL (≈ 305 µM); against Staphylococcus aureus [4] it was 50 µg/mL (≈ 153 µM). In addition, the MIC came to 50 µg/mL (≈ 153 µM) in assay [5], 100 µg/mL (≈ 305 µM) against Staphylococcus aureus [6] and 50 µg/mL (≈ 153 µM) in the assay on Staphylococcus aureus [7].

Regarding `O=C(NNC(=S)Nc1ccc([N+](=O)[O-])cc1)c1cc2ccccc2[nH]1`, the IC50 in [8] was 14 µM. Besides, the MIC in the assay on Bacillus subtilis, against Bacillus cereus, in the assay with Micrococcus luteus [1], against Micrococcus luteus [2], with Staphylococcus aureus [3] and with Staphylococcus aureus [4] was 50 µg/mL (≈ 141 µM) in each case. The minimum inhibitory concentration (MIC) (in [5]; in the assay on Staphylococcus aureus [6]; in the assay on Staphylococcus aureus [7]) was 50 µg/mL (≈ 141 µM) throughout.

Take `Cc1nnsc1C(=O)NNC(=S)Nc1ccc(Br)cc1`: the 50% inhibitory concentration (IC50) in assay [8] came out at 403 µM. Further, the minimum inhibitory concentration (MIC) in the assay with Bacillus subtilis came out at 100 µg/mL (≈ 269 µM); against Bacillus cereus it was 100 µg/mL (≈ 269 µM); against Micrococcus luteus [1], 100 µg/mL (≈ 269 µM); in the assay on Micrococcus luteus [2], 50 µg/mL (≈ 134 µM); in the assay with Staphylococcus aureus [3], 200 µg/mL (≈ 537 µM); in the assay with Staphylococcus aureus [4], 100 µg/mL (≈ 269 µM). Also, the MIC (in [5]; with Staphylococcus aureus [6]; against Staphylococcus aureus [7]) was 200 µg/mL (≈ 537 µM) in each case.

On to `Cc1nnsc1C(=O)NNC(=S)Nc1ccc(Cl)cc1Cl`, for which the MIC with Bacillus subtilis, against Bacillus cereus, with Micrococcus luteus [1], in the assay with Micrococcus luteus [2], in the assay on Staphylococcus aureus [3] and in the assay with Staphylococcus aureus [4] was 100 µg/mL (≈ 276 µM) throughout. For the same compound, the minimal inhibitory concentration (MIC) (in [5]; with Staphylococcus aureus [6]; in the assay with Staphylococcus aureus [7]) was 100 µg/mL (≈ 276 µM) each time.

`O=C(NNC(=S)Nc1ccc(F)cc1F)c1cc2ccccc2[nH]1`: in assay [8], the 50% inhibitory concentration (IC50) worked out at 295 µM. Besides, the minimum inhibitory concentration (MIC) against Bacillus subtilis is 100 µg/mL (≈ 289 µM); against Bacillus cereus, 100 µg/mL (≈ 289 µM); with Micrococcus luteus [1], 25 µg/mL (≈ 72.2 µM); with Micrococcus luteus [2], 100 µg/mL (≈ 289 µM); against Staphylococcus aureus [3] it was 100 µg/mL (≈ 289 µM); in the assay with Staphylococcus aureus [4], 100 µg/mL (≈ 289 µM). Moreover, the MIC came out at 100 µg/mL (≈ 289 µM) in assay [5], 100 µg/mL (≈ 289 µM) against Staphylococcus aureus [6] and 200 µg/mL (≈ 577 µM) with Staphylococcus aureus [7].

For `Cc1nnsc1C(=O)NNC(=S)Nc1ccc(F)cc1`, the minimal inhibitory concentration (MIC) against Bacillus subtilis was determined as 200 µg/mL (≈ 642 µM); against Bacillus cereus it was 200 µg/mL (≈ 642 µM); in the assay with Micrococcus luteus [1] it was 100 µg/mL (≈ 321 µM); in the assay on Micrococcus luteus [2], 100 µg/mL (≈ 321 µM); against Staphylococcus aureus [3], 400 µg/mL (≈ 1280 µM); with Staphylococcus aureus [4], 200 µg/mL (≈ 642 µM). For the same compound, the minimum inhibitory concentration (MIC) turned out to be 200 µg/mL (≈ 642 µM) in assay [5], 400 µg/mL (≈ 1280 µM) with Staphylococcus aureus [6] and 400 µg/mL (≈ 1280 µM) against Staphylococcus aureus [7].

For `Cc1nnsc1C(=O)NNC(=S)Nc1ccccc1`, the minimal inhibitory concentration (MIC) with Bacillus subtilis is 400 µg/mL (≈ 1360 µM); against Bacillus cereus, 400 µg/mL (≈ 1360 µM); against Micrococcus luteus [1] it was 200 µg/mL (≈ 682 µM); against Micrococcus luteus [2], 100 µg/mL (≈ 341 µM); with Staphylococcus aureus [3] it was 400 µg/mL (≈ 1360 µM); in the assay on Staphylococcus aureus [4], 400 µg/mL (≈ 1360 µM). The minimal inhibitory concentration (MIC) (in assay [5]; against Staphylococcus aureus [6]; in the assay with Staphylococcus aureus [7]) was 400 µg/mL (≈ 1360 µM) throughout.

For the compound `Cc1nnsc1C(=O)NNC(=S)Nc1cccc(F)c1`, the MIC stood at 400 µg/mL (≈ 1280 µM) in the assay on Bacillus subtilis; 400 µg/mL (≈ 1280 µM) against Bacillus cereus; 100 µg/mL (≈ 321 µM) against Micrococcus luteus [1]; 200 µg/mL (≈ 642 µM) against Micrococcus luteus [2]; 400 µg/mL (≈ 1280 µM) against Staphylococcus aureus [3]; 200 µg/mL (≈ 642 µM) in the assay on Staphylococcus aureus [4]. The minimal inhibitory concentration (MIC) was 400 µg/mL (≈ 1280 µM) in assay [5], 200 µg/mL (≈ 642 µM) with Staphylococcus aureus [6] and 400 µg/mL (≈ 1280 µM) against Staphylococcus aureus [7].

As for `Cc1nnsc1C(=O)NNC(=S)Nc1ccccc1C(F)(F)F`, the minimal inhibitory concentration (MIC) in the assay with Bacillus subtilis was found to be 200 µg/mL (≈ 553 µM); in the assay with Bacillus cereus it was 400 µg/mL (≈ 1110 µM); with Micrococcus luteus [1] it was 200 µg/mL (≈ 553 µM); in the assay with Micrococcus luteus [2], 200 µg/mL (≈ 553 µM); against Staphylococcus aureus [3], 400 µg/mL (≈ 1110 µM); in the assay with Staphylococcus aureus [4], 50 µg/mL (≈ 138 µM). Besides, the minimal inhibitory concentration (MIC) in [5] worked out at 200 µg/mL (≈ 553 µM); against Staphylococcus aureus [6] it was 100 µg/mL (≈ 277 µM); in the assay with Staphylococcus aureus [7] it was 200 µg/mL (≈ 553 µM).

As for `O=C(NNC(=S)Nc1ccccc1Br)c1cc2ccccc2[nH]1`, the MIC is 200 µg/mL (≈ 514 µM) with Bacillus subtilis; 200 µg/mL (≈ 514 µM) against Bacillus cereus; 100 µg/mL (≈ 257 µM) against Micrococcus luteus [1]; 100 µg/mL (≈ 257 µM) against Micrococcus luteus [2]; 200 µg/mL (≈ 514 µM) in the assay with Staphylococcus aureus [3]; 100 µg/mL (≈ 257 µM) in the assay on Staphylococcus aureus [4]. Also, the figures for the MIC (in assay [5]; in the assay on Staphylococcus aureus [6]; against Staphylococcus aureus [7]) were 200 µg/mL (≈ 514 µM), 200 µg/mL (≈ 514 µM) and 100 µg/mL (≈ 257 µM), respectively.

As to `Cc1nnsc1C(=O)NNC(=S)Nc1ccc([N+](=O)[O-])cc1`, the inhibition entry (in the assay with Staphylococcus aureus [9]; in assay [10]) was “inactive” throughout. Also, the MIC against Bacillus subtilis came out at 100 µg/mL (≈ 296 µM); in the assay on Bacillus cereus it was 100 µg/mL (≈ 296 µM); against Micrococcus luteus [1], 50 µg/mL (≈ 148 µM); in the assay with Micrococcus luteus [2], 100 µg/mL (≈ 296 µM); in the assay on Staphylococcus aureus [3], 100 µg/mL (≈ 296 µM); with Staphylococcus aureus [4] it was 100 µg/mL (≈ 296 µM). The MIC came out at 100 µg/mL (≈ 296 µM) in [5], 100 µg/mL (≈ 296 µM) against Staphylococcus aureus [6] and 200 µg/mL (≈ 591 µM) in the assay on Staphylococcus aureus [7].

As to `Cc1nnsc1C(=O)NNC(=S)Nc1cc(F)ccc1F`, the MIC turned out to be 200 µg/mL (≈ 607 µM) against Bacillus subtilis; 400 µg/mL (≈ 1210 µM) with Bacillus cereus; 200 µg/mL (≈ 607 µM) in the assay with Micrococcus luteus [1]; 100 µg/mL (≈ 304 µM) in the assay with Micrococcus luteus [2]; 400 µg/mL (≈ 1210 µM) with Staphylococcus aureus [3]; 200 µg/mL (≈ 607 µM) in the assay with Staphylococcus aureus [4]. Moreover, the minimum inhibitory concentration (MIC) (in [5]; against Staphylococcus aureus [6]; in the assay on Staphylococcus aureus [7]) was 400 µg/mL (≈ 1210 µM) in each case.

On to `O=C(O)c1cn(C2CC2)c2cc(N3CCNCC3)c(F)cc2c1=O` [CIPROFLOXACIN], for which the MIC is below 0.125 µg/mL in the assay on Bacillus subtilis; 1 µg/mL (≈ 3.02 µM) against Bacillus cereus; 2 µg/mL (≈ 6.04 µM) against Micrococcus luteus [1]; 4 µg/mL (≈ 12.1 µM) in the assay with Micrococcus luteus [2]; 0.5 µg/mL (≈ 1.51 µM) in the assay on Staphylococcus aureus [3]; 0.5 µg/mL (≈ 1.51 µM) in the assay on Staphylococcus aureus [4]. Further, the MIC (in assay [5]; with Staphylococcus aureus [6]; against Staphylococcus aureus [7]) was 0.5 µg/mL (≈ 1.51 µM) each time.

Turning to `O=C(NNC(=S)Nc1ccc(F)cc1)c1cc2ccccc2[nH]1`, the minimal inhibitory concentration (MIC) against Bacillus subtilis was 100 µg/mL (≈ 305 µM); with Bacillus cereus, 100 µg/mL (≈ 305 µM); in the assay on Micrococcus luteus [1] it was 25 µg/mL (≈ 76.1 µM); against Micrococcus luteus [2] it was 50 µg/mL (≈ 152 µM); with Staphylococcus aureus [3] it was 100 µg/mL (≈ 305 µM); against Staphylococcus aureus [4], 100 µg/mL (≈ 305 µM). The MIC (in [5]; in the assay on Staphylococcus aureus [6]; against Staphylococcus aureus [7]) was 100 µg/mL (≈ 305 µM) throughout.
